Holding throughout (format): functional
Settings in all cases: for EC50: read-out: ED50 (the source's name)

The test system of one assay is HEp-2. Description: Cytotoxicity against human Hep2 cells by MTT assay. Summed up:
(§1)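 MTT assay on human tumor cell lines (Hep2/Hepa2 […], WiDr colon, HeLa cervical). ED50 is the concentration of test sample giving a 50% reduction in absorbance relative to untreated cells, in µg/mL. Camptothecin served as positive control.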
In general terms: Formazan colour is commonly taken as a measure of viable cells.

The next assay has as its system HeLa. Description: Cytotoxicity against human HeLa cells by MTT assay. Summed up:
as §1

The test system of the next assay is WiDr. The experiment in a line: Cytotoxicity against human WiDr cells by MTT assay. Summed up:
as §1

≈ marks a conversion by molar mass, not a printed value. Calls of active or inactive are those of the source. The calls are words filed in the database; no cut-off is given here. Some results are limits rather than exact numbers.

Turning to `CC(=O)O[C@H]1C[C@H]2[C@@H](O)/C=C3\C[C@](C)(C(=O)[C@H](O)C(=C1C)C2(C)C)[C@@H](OC(C)=O)C[C@@H]3O`, the outcome in the assay with HEp-2, with HeLa and in the assay on WiDr was inactive.
Regarding `CC(=O)OC[C@@]12C([C@H](OC(=O)c3ccccc3)[C@]34CCC(C)=C3[C@@]1(O)C(=O)OC4(C)C)[C@]1(OC(C)=O)CO[C@@H]1C[C@@H]2O` (stereo partly specified), the outcome with HEp-2, with HeLa and in the assay on WiDr was inactive.
Turning to `CC1=C2[C@@]3(O)C(=O)OC(C)(C)[C@]2(CC1)[C@@H](O)C1[C@](O)(CO)[C@@H](OC(=O)c2ccccc2)C[C@H](O)[C@]13C` (stereo partly specified), the outcome with HEp-2, in the assay with HeLa and in the assay on WiDr was inactive.
Take `CC[C@@]1(O)C(=O)OCc2c1cc1n(c2=O)Cc2cc3ccccc3nc2-1` [CAMPTOTHECIN]: the figures for the EC50 in the assay on HEp-2, in the assay with HeLa and with WiDr were 0.02 µg/mL (≈ 0.0574 µM), 0.19 µg/mL (≈ 0.545 µM) and 0.07 µg/mL (≈ 0.201 µM), respectively.
`CC(=O)OC[C@@]12C([C@H](OC(=O)c3ccccc3)[C@]34C[C@H](O)C(C)=C3[C@@]1(O)C(=O)OC4(C)C)[C@]1(OC(C)=O)CO[C@@H]1C[C@@H]2O` (stereo partly specified): the result with HEp-2, with HeLa and with WiDr was inactive.
With `CC(=O)O[C@@]12CO[C@@H]1C[C@H](O)[C@@]13COC(=O)[C@]1(O)C1=C(C)CC[C@@]1(C(C)(C)O)[C@@H](OC(=O)c1ccccc1)C32` (stereo partly specified) [TASUMATROL Y], the EC50 was 3.5 µg/mL (≈ 6.45 µM) in the assay with HEp-2, above 5 µg/mL with HeLa and above 5 µg/mL in the assay on WiDr.
For the molecule `CC(=O)O[C@H]1C[C@H]2OC[C@@]2(OC(C)=O)C2[C@H](OC(=O)c3ccccc3)[C@]3(C(C)(C)O)C[C@H](O)C(C)=C3[C@@]3(O)C(=O)OC[C@]213` (stereo partly specified), the outcome with HEp-2, in the assay on HeLa and with WiDr was inactive.
